# Test results: ChEMBL document CHEMBL1123082, “Hashish: synthesis and central nervous system activity of some novel analogues of cannabidiol and oxepin derivatives of delta 9-tetrahydrocannabinol” (1985)
# Active and inactive are the calls of the source.
# Legend:
# Mus musculus [1] = assay: The difference between the preinjection and postinjection (60 min) temperatures in mice was evaluated at a dose 5 mg/kg; assay type: functional
# In short: (§1)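 Male ICR mice (22–30 g). Rectal temperature taken by thermistor probe inserted 25 mm just before iv vehicle or drug (0.1 mL/10 g). Mice spent 10 min in activity chambers, then temperature was taken immediately and every 10 min up to 60 min. Value is the change from pre-injection to 60 min post-injection, mean ± SEM, N = 6. Ambient temperature was 21–24 °C.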
# Mus musculus [2] = assay: The difference between the preinjection and postinjection (60 min) temperatures in mice was evaluated at a dose 7.5 mg/kg; assay type: functional
# Mus musculus [3] = assay: The difference between the preinjection and postinjection (60 min) temperatures in mice was evaluated at a dose 2.5 mg/kg; assay type: functional
# Mus musculus [4] = assay: Compound was evaluated for the maximum possible effect in tail-flick test in mice at dose 0.3 mg/kg; assay type: functional
# In short: (§2)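 Male ICR mice (22–30 g). Control tail-flick latency to a heat source measured in each mouse. Vehicle or drug then given iv into the tail vein and latency retested 5 min later, with a 10 s cutoff. %MPE = (test − control)/(cutoff − control) × 100. At least six mice per dose.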
# Mus musculus [5] = assay: Compound was evaluated for the maximum possible effect in tail-flick test in mice at dose 1 mg/kg; assay type: functional; in short: as §2
# Mus musculus [6] = assay: Compound was evaluated for the maximum possible effect in tail-flick test in mice at dose 2.5 mg/kg; assay type: functional; in short: as §2
# Mus musculus [7] = assay: Spontaneous activity in mice at a dose 10 mg/kg; Not active up to a lethal dose of 60 mg/kg; assay type: functional, organism-based
# In short: (§3)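 Male ICR mice (22–30 g), housed 24 h in the lab before testing. Vehicle or drug given iv (0.1 mL/10 g), then each mouse placed alone in a photocell activity chamber. Beam interruptions counted for 10 min and expressed as percent of vehicle-treated controls. ED50 with 95% confidence limits by Litchfield–Wilcoxon. At least six mice per dose.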
# Mus musculus [8] = assay: Compound was evaluated for the percent antagonism by tail-flick test in mice at dose 10 mg/kg; assay type: functional
# In short: (§4)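 Male ICR mice (22–30 g). Vehicle or drug given iv 10 min before an iv injection of Δ9-THC (1 mg/kg) or vehicle into the opposite tail vein. Tail-flick measured 5 min after the second injection, with a 10 s cutoff. % antagonism = [1 − (%MPE drug-pretreated / %MPE vehicle-pretreated)] × 100. At least six mice per dose.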
# Mus musculus [9] = assay: Compound was evaluated for the percent antagonism by tail-flick test in mice in mice at dose 20 mg/kg; assay type: functional; in short: as §4
# Mus musculus [10] = assay: The difference between the preinjection and postinjection (60 min) temperatures in mice was evaluated at a dose 30 mg/kg; assay type: functional; in short: as §1
# Mus musculus [11] = assay: The difference between the preinjection and postinjection (60 min) temperatures in mice was evaluated at a dose 10 mg/kg; assay type: functional; in short: as §1
# Mus musculus [12] = assay: Compound was evaluated for the maximum possible effect by tail-flick test in mice at dose 20 mg/kg; assay type: functional; in short: as §2
# Mus musculus [13] = assay: Spontaneous activity in mice at a dose 10 mg/kg; assay type: functional; in short: as §3
# Mus musculus [14] = assay: Compound was evaluated for the percent antagonism in tail-flick test in mice in mice at dose 10 mg/kg; assay type: functional; in short: as §4
# Mus musculus [15] = assay: The difference between the preinjection and postinjection (60 min) temperatures in mice was evaluated at a dose 60 mg/kg; assay type: functional
# In short: (§5)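 Male ICR mice (22–30 g), housed 24 h before testing; rectal temperature by thermistor probe inserted 25 mm, taken just before dosing. Drug or vehicle given iv (0.1 mL/10 g); mice held 10 min in photocell chambers, then temperature read at 10-min intervals to 60 min. Value is pre- minus 60-min post-injection difference, mean ± SEM, N = 6.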
# Canis familiaris [16] = assay: Compound was evaluated for overt behavoiur in dogs by behavioral rating score in dog static-ataxia test at a dose 0.5 mg/kg; assay type: functional, Canis lupus familiaris
# In short: (§6)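 Mongrel dogs of either sex (8–12 kg) scored for spontaneous activity, gait, tail tuck, etc. before dosing. Cannabinoid or vehicle then given iv (1 mL/5 kg). Behaviour rated every 5 min on the Walton static-ataxia scale as modified. Sessions of five dogs: vehicle, 0.2 mg/kg Δ9-THC positive control, or one of three other cannabinoid treatments. Score given with number of dogs.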
# Mus musculus [17] = assay: The difference between the preinjection and post injection temperatures in vehicle treated mice was evaluated at a dose 100 mg/kg; assay type: functional; in short: as §1
# Mus musculus [18] = assay: The difference between the preinjection and post injection temperatures in vehicle treated mice was evaluated at a dose 10 mg/kg; assay type: functional; in short: as §1
# Mus musculus [19] = assay: The difference between the preinjection and post injection temperatures in vehicle treated mice was evaluated at a dose 1 mg/kg; assay type: functional; in short: as §1
# Mus musculus [20] = assay: The difference between the preinjection and post injection temperatures in vehicle treated mice was evaluated at a dose 30 mg/kg; assay type: functional; in short: as §1
# Mus musculus [21] = assay: The difference between the preinjection and post injection temperatures in vehicle treated mice was evaluated at a dose 3 mg/kg; assay type: functional; in short: as §1
# Mus musculus [22] = assay: Compound was evaluated spontaneous activity in vehicle treated mice at a dose 100 mg/kg.; assay type: functional; in short: as §3
# Mus musculus [23] = assay: Compound was evaluated spontaneous activity in vehicle treated mice at a dose 10 mg/kg.; assay type: functional; in short: as §3
# Mus musculus [24] = assay: Compound was evaluated spontaneous activity in vehicle treated mice at a dose 1 mg/kg.; assay type: functional; in short: as §3
# Mus musculus [25] = assay: Compound was evaluated spontaneous activity in vehicle treated mice at a dose 3 mg/kg.; assay type: functional; in short: as §3
# Mus musculus [26] = assay: Compound was evaluated spontaneous activity in vehicle treated mice at a dose 30 mg/kg.; assay type: functional; in short: as §3
# Mus musculus [27] = assay: Compound was evaluated for the percent antagonism in tail-flick test in mice at a dose 20 mg/kg; assay type: functional; in short: as §4
# Mus musculus [28] = assay: Compound was evaluated for the maximum possible effect in tail-flick test in mice at dose 20 mg/kg; assay type: functional; in short: as §2
# Mus musculus [29] = assay: Compound was evaluated for the percent antagonism by tail-flick test in mice in mice at dose 1.0 mg/kg; assay type: functional; in short: as §4
# Mus musculus [30] = assay: Compound was evaluated for the percent antagonism by tail-flick test in mice in mice at dose 2.5 mg/kg; assay type: functional; in short: as §4
# Mus musculus [31] = assay: Compound was evaluated for the percent antagonism by tail-flick test in mice in mice at dose 5.0 mg/kg; assay type: functional; in short: as §4
# Mus musculus [32] = assay: The difference between the preinjection and postinjection (60 min) temperatures in mice was evaluated at a dose 1.0 mg/kg; assay type: functional; in short: as §1
# Mus musculus [33] = assay: The difference between the preinjection and postinjection (60 min) temperatures in mice was evaluated at a dose 5.0 mg/kg; assay type: functional; in short: as §1
# Mus musculus [34] = assay: Compound was evaluated for the maximum possible effect by tail-flick test in mice at dose 5.0 mg/kg; assay type: functional; in short: as §2
# Mus musculus [35] = assay: Compound was evaluated for the percent antagonism by tail-flick test in mice in mice at dose 10 mg/kg; assay type: functional; in short: as §4
# Mus musculus [36] = assay: Compound was evaluated for the percent antagonism by tail-flick test in mice in mice at dose 25 mg/kg; assay type: functional; in short: as §4
# Mus musculus [37] = assay: The difference between the preinjection and postinjection (60 min) temperatures in mice was evaluated at a dose 35 mg/kg; assay type: functional; in short: as §1
# Mus musculus [38] = assay: The difference between the preinjection and postinjection (60 min) temperatures in mice was evaluated at a dose 25 mg/kg; assay type: functional; in short: as §1
# Mus musculus [39] = assay: Compound was evaluated for the maximum possible effect by tail-flick test in mice at dose 25 mg/kg; assay type: functional; in short: as §2
# Mus musculus [40] = assay: Compound was evaluated for the percent antagonism in tail-flick test in mice at dose 40 mg/kg; assay type: functional; in short: as §4
# Mus musculus [41] = assay: The difference between the preinjection and postinjection (60 min) temperatures in mice was evaluated at a dose 40 mg/kg; assay type: functional; in short: as §1
# Mus musculus [42] = assay: The difference between the preinjection and postinjection (60 min) temperatures in mice was evaluated at a dose 50 mg/kg; assay type: functional; in short: as §1
# Mus musculus [43] = assay: The difference between the preinjection and postinjection (60 min) temperatures in mice was evaluated at a dose 75 mg/kg; assay type: functional; in short: as §5
# Mus musculus [44] = assay: The difference between the preinjection and postinjection (60 min) temperatures in mice was evaluated at a dose 100 mg/kg; assay type: functional; in short: as §1
# Mus musculus [45] = assay: Compound was evaluated for the maximum possible effect in tail-flick test in mice at dose 40 mg/kg; assay type: functional; in short: as §2
# Canis familiaris [46] = assay: Compound was evaluated for overt behavoiur in dogs by behavioral rating score in dog static-ataxia test at a dose 5 mg/kg; assay type: functional, Canis lupus familiaris; in short: as §6
# Canis familiaris [47] = assay: Compound was evaluated for overt behavoiur in dogs by behavioral rating score in dog static-ataxia test at a dose 2 mg/kg; assay type: functional, Canis lupus familiaris; in short: as §6
# Mus musculus [48] = assay: The difference between the preinjection and post injection temperatures in vehicle treated mice was evaluated at a dose 2 mg/kg; assay type: functional; in short: as §1
# Mus musculus [49] = assay: Spontaneous activity in vehicle treated mice at a dose 100 mg/kg.; assay type: functional; in short: as §3
# Mus musculus [50] = assay: Spontaneous activity in vehicle treated mice at a dose 30 mg/kg.; assay type: functional; in short: as §3
smiles,measurement,setting,value
CCCCCc1cc(O)c2c(c1)OC(C)(C)[C@@H]1CCC(C)=C[C@@H]21 [DRONABINOL],Hypothermic effect,Mus musculus [1],3.6
same,Hypothermic effect,Mus musculus [2],3.8
same,Hypothermic effect,Mus musculus [3],2.6
same,MPE,Mus musculus [4],27%
same,MPE,Mus musculus [5],53%
same,MPE,Mus musculus [6],61%
C=C(CN(C(C)C)C(C)C)[C@@H]1CCC(C)=CC1c1c(OC(C)=O)cc(CCCCC)cc1OC(C)=O (stereo partly drawn),ED50,Mus musculus [7],inactive
same,Antagonism,Mus musculus [8],0%
same,Antagonism,Mus musculus [9],58%
same,Hypothermic effect,Mus musculus [10],0.9
same,Hypothermic effect,Mus musculus [11],1
same,MPE,Mus musculus [12],0%
C#CCN(C)CC(=C)[C@@H]1CCC(C)=CC1c1c(OC(C)=O)cc(CCCCC)cc1OC(C)=O (stereo partly drawn),ED50,Mus musculus [13],13 mg/kg
same,Antagonism,Mus musculus [9],63%
same,Antagonism,Mus musculus [14],25%
same,Hypothermic effect,Mus musculus [10],1
same,Hypothermic effect,Mus musculus [15],1.5
same,Hypothermic effect,Mus musculus [11],0.3
same,MPE,Mus musculus [12],0%
C=C1COc2cc(C(C)C(C)CCCCC)cc(O)c2C2C=C(C)CC[C@@H]12 (stereo partly drawn),Overt behavoiur,Canis familiaris [16],0
same,Hypothermic effect,Mus musculus [17],7.8
same,Hypothermic effect,Mus musculus [18],4.9
same,Hypothermic effect,Mus musculus [19],0.4
same,Hypothermic effect,Mus musculus [20],5.7
same,Hypothermic effect,Mus musculus [21],0.6
same,Spontaneous activity,Mus musculus [22],82
same,Spontaneous activity,Mus musculus [23],71
same,Spontaneous activity,Mus musculus [24],10
same,Spontaneous activity,Mus musculus [25],50
same,Spontaneous activity,Mus musculus [26],58
C=C(CN1CCOCC1)[C@@H]1CCC(C)=CC1c1c(OC(C)=O)cc(CCCCC)cc1OC(C)=O (stereo partly drawn),ED50,Mus musculus [13],16 mg/kg
same,Antagonism,Mus musculus [27],14%
same,Hypothermic effect,Mus musculus [10],1.2
same,Hypothermic effect,Mus musculus [15],1.3
same,Hypothermic effect,Mus musculus [11],0.9
same,MPE,Mus musculus [28],3%
C=C(CNCC)[C@@H]1CCC(C)=CC1c1c(O)cc(CCCCC)cc1O (stereo partly drawn),Antagonism,Mus musculus [29],33%
same,Antagonism,Mus musculus [30],66%
same,Antagonism,Mus musculus [31],67%
same,Hypothermic effect,Mus musculus [32],1
same,Hypothermic effect,Mus musculus [33],1
same,Hypothermic effect,Mus musculus [3],1.4
same,MPE,Mus musculus [34],7%
C=C(CNC(=O)CCCN)[C@@H]1CCC(C)=CC1c1c(O)cc(CCCCC)cc1O (stereo partly drawn),ED50,Mus musculus [13],30 mg/kg
same,Antagonism,Mus musculus [35],14%
same,Antagonism,Mus musculus [36],43%
same,Hypothermic effect,Mus musculus [10],2
same,Hypothermic effect,Mus musculus [37],2.1
same,Hypothermic effect,Mus musculus [38],1.3
same,MPE,Mus musculus [39],7%
C=C(C)[C@@H]1CCC(C)=C[C@H]1c1c(O)cc(CCCCC)cc1O [CANNABIDIOL],Antagonism,Mus musculus [40],0%
same,Hypothermic effect,Mus musculus [41],0.5
same,Hypothermic effect,Mus musculus [42],0.4
same,Hypothermic effect,Mus musculus [43],2.1
same,Hypothermic effect,Mus musculus [44],2.5
same,MPE,Mus musculus [45],5%
C=C1COc2cc(CCCCC)cc(O)c2C2C=C(C)CC[C@@H]12 (stereo partly drawn),Overt behavoiur,Canis familiaris [46],0
same,Overt behavoiur,Canis familiaris [47],0
same,Hypothermic effect,Mus musculus [17],0
same,Hypothermic effect,Mus musculus [48],0.4
same,Hypothermic effect,Mus musculus [20],0.1
same,Spontaneous activity,Mus musculus [49],41
same,Spontaneous activity,Mus musculus [50],0
